# In the library only some 3.3% were active in any assay of this set; here they are far more common.
# HEK293 NFkB inh: inhibitors of the PMA/ionomycin-induced NF-kB reporter in HEK293 cells | HEK-293 NF-kB luciferase reporter, luminescence | inhibition, % at 3 µM | 62,000 tested, 0.21% active | AID 465;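 active = inhibition above the mean of all tested compounds plus 3 SD, cut at about 40% in these data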;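 note: 0% = stimulated DMSO wells and 100% = 10 µM reference inhibitor 5653914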
#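 Signal: luciferase luminescence; Material: HEK-293 cells with stable firefly luciferase reporter driven by four HIV NF-kB elements; Probe or stimulus: PMA with ionomycin; Replication: tested once; Times: 1 h compound pretreatment, then 16 h stimulation at 37 °C, 5% CO2; Benchmarks: DMSO and 10 µM reference inhibitor; Evaluation: per-plate % inhibition versus controls.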
# 5HT1a antag: 5-HT1a (human) receptor antagonism | 62,000 tested, 0.68% active | inhibition, % at 10 µM | P08908 | AID 612 | CHO 5-HT1a Ga15 NFAT-bla reporter, antagonist mode;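 active = inhibition above the mean of all tested compounds plus 3 SD, cut at about 43% in these data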;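 note: receptor stimulated by 5-CT agonist at 100 nM near EC80; beta-lactamase reporter measured by ratiometric fluorescence of a cleavable substrate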
# Jurkat viability: cytotoxic compounds reducing Jurkat cell viability | Jurkat E6.1 viability, ATP luminescence, 48 h | inhibition, % at 4 µM | 56,000 tested, 1.2% active | AID 463;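 active = inhibition above the mean inhibition of all tested compounds plus 3 SD, cut at about 28% in these data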
# 5HT1E ag: 5-HT1E (human) receptor agonism. 65,000 tested, 0.69% active. P28566. activation, % at 6 µM. CHO 5-HT1E Ga15 NFAT-bla reporter, FRET; 0% DMSO wells, 100% control agonist wells;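 active = activation above a set limit, the screen-wide mean activation plus 3 SD, cut at about 8.5% in these data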;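 note: 100% = positive control agonist at 1 µM giving full maximal response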
# Target sequence (P28566 whole entry, looked up): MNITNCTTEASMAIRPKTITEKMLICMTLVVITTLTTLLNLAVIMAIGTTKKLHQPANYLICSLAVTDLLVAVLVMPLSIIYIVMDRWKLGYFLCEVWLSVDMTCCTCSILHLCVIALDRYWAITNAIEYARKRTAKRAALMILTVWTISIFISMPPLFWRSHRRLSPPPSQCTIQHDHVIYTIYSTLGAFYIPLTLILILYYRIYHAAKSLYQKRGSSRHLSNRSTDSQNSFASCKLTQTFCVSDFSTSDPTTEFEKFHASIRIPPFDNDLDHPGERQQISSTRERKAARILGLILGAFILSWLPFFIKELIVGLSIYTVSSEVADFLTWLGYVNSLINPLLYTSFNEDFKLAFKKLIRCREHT
# 5HT1a ag: activates the human 5-HT1a serotonin receptor. P08908. CHO 5-HT1a Ga15 NFAT-bla reporter, FRET ratio; 0% basal, 100% maximal reference agonist. activation, % at 10 µM. 65,000 tested, 0.56% active. AID 567;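 active = activation above the screen-wide mean activation plus 3 SD, cut at about 19% in these data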;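 note: 0% = DMSO wells and 100% = 5-CT at EC100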
# 5HT1E antag: 5-HT1E (human) receptor antagonism; P28566; CHO 5-HT1E Ga15 NFAT-bla reporter, FRET, antagonist; inhibition, % at 6 µM; 65,000 tested, 0.99% active;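 active = inhibition above a set limit, the mean inhibition across every tested compound plus 3 SD, cut at about 29% in these data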;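 note: signal is the 460 over 535 nm emission ratio of beta-lactamase substrate; 0% = agonist plus DMSO wells and 100% = wells without agonist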
# An asterisk follows results filed as active; / = not tested or not shown.
SMILES,HEK293 NFkB inh,5HT1a antag,Jurkat viability,5HT1E ag,5HT1a ag,5HT1E antag
Cc1cccc(N2CCN(c3cccc(C)c3)C2c2cccnc2)c1,7.2,1.5,93.6*,-0.1,-1.5,-0.6
Cc1[nH]c2ccccc2c1C(O)CN1CCN(c2cccc(C(F)(F)F)c2)CC1 (centres undefined),-2.4,36.9,13.0,14.2*,45.8*,10.9
NC(=O)CSc1nc2sc3c(c2c2ncnn12)CCCC3,-19.6,-20.1,4.6,1.6,0.3,0.3
COc1ccccc1NC(=O)N(Cc1ccccc1)C1=NCC(C)S1 (centres undefined),13.2,13.0,4.3,-1.0,0.1,16.2
COc1ccc(C(C)C)cc1S(=O)(=O)NCc1ccccn1,1.4,-0.3,-7.1,-1.1,-1.4,-8.5
O=C(Cn1cnc2c(cnn2-c2ccc(F)cc2)c1=O)NCc1ccco1,-2.7,-1.6,55.1*,-0.3,-2.6,9.4
C=CCN1C(=O)C2(/C(=C(\O)c3ccc4c(c3)OCCO4)C(=O)C(=O)N2CCCOC)c2ccccc21 (centres undefined),7.5,1.4,-0.1,0.0,-4.0,4.2
CCOc1ccc2[nH]c(=O)c(CN(CCO)C(=O)c3ccc(F)cc3)cc2c1,9.6,-4.4,6.9,-0.2,-2.9,3.9
Oc1ccc(CN2CCCc3ccccc32)c2cccnc12,13.1,12.7,24.3,1.1,-0.5,4.6
Cc1cc(=O)oc(C)c1C(=O)NCCNC(=O)c1c(C)cc(=O)oc1C,/,/,/,39.0*,-0.9,-10.9
CCOC(=O)c1[nH]c2ccc(OC)cc2c1NC(=O)c1ccc2c(c1)OCO2,2.1,-5.3,/,0.7,1.2,4.2
CCCN1CCN(c2ncnc3c2nnn3Cc2ccccc2)CC1,7.4,8.5,62.6*,-0.7,-2.4,-5.6
Cc1ccc2c(c1)c(-c1ccccc1)nc1nncn12,6.9,3.8,2.3,0.2,-1.8,17.9
O=S(=O)(c1cccc(Cl)c1)N1CCCC1,-4.0,0.7,/,130.8*,2.0,2.6
Cc1cc(NC(=O)Cc2cccs2)nn1CC(=O)NCc1ccco1,11.6,7.3,-1.3,16.1*,-2.5,7.5
CCS(=O)(=O)NCCc1csc(-c2ccccc2)n1,0.6,-2.5,-7.6,-0.8,-1.6,-1.3
Cc1csc(NC(=O)c2sc3nc(-c4cccs4)ccc3c2N)n1,54.3*,13.0,-7.0,0.9,-0.1,4.7
c1ccc(Cn2nnc3c(N4CCCCCC4)ncnc32)cc1,12.3,-15.0,23.7,0.4,0.8,18.4
Cn1c(-c2ccc(Cl)cc2)cnc1N,5.9,-14.8,-3.7,1.2,-2.9,-11.0
Cc1cn(C2CC3OCC3O2)c(=O)[nH]c1=O (centres undefined),13.0,-10.2,-1.6,0.6,0.3,-4.9
Cc1cc(C)nc(SCC(=O)Nc2ccc(N3CCOCC3)c(Cl)c2)n1,16.7,6.3,58.1*,-1.1,-2.3,5.3
Clc1ccc(Cn2ncc3c(NCc4ccco4)ncnc32)c(Cl)c1,18.4,32.2,81.8*,-0.5,-0.9,38.6*
CCC(C)(C)n1nnnc1CN1CCN(c2nc3cc(OC)ccc3cc2C#N)CC1,1.4,4.8,9.4,0.8,-0.3,1.8
CNc1nc(C)c(C(=O)OCc2ccccc2)s1,4.9,-0.9,66.5*,-0.3,0.1,10.0
O=C(CCc1ccccc1)Nc1ccc(Cl)cn1,15.0,20.7,77.8*,-0.7,-1.7,19.7
Cc1cc(S(=O)(=O)Nc2ccccc2C)ccc1F,9.0,4.2,0.6,-0.4,-1.5,7.6
CCN(CC)CCCNc1cc2n(c(=O)n1)CCc1cc(OC)c(OC)cc1-2,13.1,-2.6,2.9,-0.1,-0.4,0.3
CN(C)CCCn1c(NC(=O)C2CCCCC2)nc2ccccc21,/,/,/,53.8*,-0.2,-6.7

# High-throughput results deposited in PubChem BioAssay by The Scripps Research Institute Molecular Screening Center.
